Data published in ChEMBL document CHEMBL1121525, “Folate analogues altered in the C9--N10 bridge region. 14. 11-Oxahomofolic acid, a potential antitumor agent” (J Med Chem, 1980).
In brackets after ≈: the same amount, converted by molar mass.

Columns and labels:
Assay type in all cases: functional, organism-based
Lacticaseibacillus casei [1] = test: Compound was measured for the 50% growth inhibition of Lactobacillus casei ATCC 7469 microorganism.; conditions: for IC50: Lacticaseibacillus casei, ATCC 7469, read-out: I50
How it was run: (§1)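 Drug solution concentrations were set either by weight or by UV absorbance at pH 7.4, using extinction coefficients of 9600 at 270 nm or 10 250 at 301 nm. The 7,8-dihydro form was made by treating the potassium salt with excess sodium dithionite at room temperature. The tetrahydro forms came from catalytic or enzymatic reduction.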

Lacticaseibacillus casei [2] = test: Compound was measured for the 50% growth inhibition of Lactobacillus casei MTX resistant microorganism.; conditions: for IC50: Lacticaseibacillus casei, read-out: I50; how it was run: as §1
Enterococcus faecium [3] = test: Compound was measured for the 50% growth inhibition of Streptococcus faecium MTX resistant microorganism.; conditions: for IC50: Enterococcus faecium, read-out: I50
How it was run: (§2)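 Growth-inhibition test. The reduced test forms were quantified by UV absorbance at pH 7.4 using a molar absorptivity at 270 or 301 nm. Other forms were quantified by weight. The 7,8-dihydro form was made by excess sodium dithionite reduction of the aqueous potassium salt at room temperature.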

Enterococcus faecium [4] = test: Compound was measured for the 50% growth inhibition of Streptococcus faecium ATCC 8043 microorganism.; conditions: for IC50: Enterococcus faecium, ATCC 8043, read-out: I50; how it was run: as §2

Row | SMILES | IC50 (Lacticaseibacillus casei [1]) [ng/mL] | IC50 (Lacticaseibacillus casei [2]) [ng/mL] | I50 (Enterococcus faecium [3]) [ng/mL] | I50 (Lacticaseibacillus casei [1]) [ng/mL] | I50 (Lacticaseibacillus casei [2]) [ng/mL] | I50 (Enterococcus faecium [4]) [ng/mL] | IC50 (Enterococcus faecium [3]) [ng/mL] | IC50 (Enterococcus faecium [4]) [ng/mL]
1 | Nc1nc(O)c2c(n1)NCC(CCOc1ccc(C(=O)NC(CCC(=O)O)C(=O)O)cc1)=N2 (stereo not drawn) | 240 (≈ 0.524 µM) | 700 (≈ 1.53 µM) | – | – | – | – | – | –
2 | Nc1nc(O)c2c(n1)NCC(CCOc1ccc(C(=O)NC(CCC(=O)O)C(=O)O)cc1)N2 (stereo in doubt) | – | – | > 200 | 56 | 64 | 9 | – | –
3 | Nc1nc(O)c2nc(CCOc3ccc(C(=O)NC(CCC(=O)O)C(=O)O)cc3)cnc2n1 (stereo not drawn) | 320 (≈ 0.701 µM) | 1000 (≈ 2.19 µM) | – | – | – | – | 260 (≈ 0.57 µM) | 14 (≈ 0.0307 µM)
4 | Nc1nc(O)c2c(n1)NCC(CCOc1ccc(C(=O)NC(CCC(=O)O)C(=O)O)cc1)N2 (racemic) | – | – | 50 | 10 | 19 | 0.7 | – | –
5 | CN(Cc1cnc2nc(N)nc(N)c2n1)c1ccc(C(=O)N[C@@H](CCC(=O)O)C(=O)O)cc1 [METHOTREXATE] | 0.07 (≈ 0.000154 µM) | – | – | – | > 500000 | – | 3500 (≈ 7.7 µM) | 0.05 (≈ 0.00011 µM)
